In ChEMBL document CHEMBL3352316, “Optimization of physicochemical properties and safety profile of novel bacterial topoisomerase type II inhibitors (NBTIs) with activity against Pseudomonas aeruginosa” (Bioorg Med Chem, 2014):

Assays:
Pseudomonas aeruginosa [1] = experiment: Antimicrobial activity against Pseudomonas aeruginosa PAO1 in neutropenic mouse thigh infection model assessed as log reduction in CFU at 150 mg/kg/day, ip bid q12 regime starting 2 hrs after infection measured 24 hrs post start of treatment relative to control; type: functional; details: route intraperitoneal
Outline: (§1)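 CD-1 mice made neutropenic with intraperitoneal cyclophosphamide 4 days (150 mg/kg) and 1 day (100 mg/kg) before thigh infection with P. aeruginosa PAO1, target inoculum 5 × 10⁵ CFU. Groups of five dosed ip in 5% dextrose with lactic acid pH 5.0. Vehicle-only group included. Thighs removed 24 h after treatment start, weighed, homogenized and plated on tryptic soy agar, 37 °C overnight. Log CFU/g reduction is relative to starting inoculum.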

Canis familiaris = experiment: Cardiotoxicity in telemetered dog assessed as prolongation of QTc interval at 56 uM, iv as 1 hr infusion; type: toxicity, organism-based, Canis lupus familiaris; details: in vivo, 4 h, in the assay text read “4 hr infusion” for “1 hr infusion”
Outline: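 Dogs were dosed by iv infusion in vehicle adjusted to pH 4. ECG intervals were measured and QTcR was corrected for heart rate by individual-animal correction. % change in QTcR was taken against the matched time point of the same animal on vehicle. Infusion was 1 h at 5 mL/kg/h (5% dextrose) or 4 h at 2 mL/kg/h (5% mannitol/0.1 M tartaric acid), with readings at infusion end.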

[2] = AUC(infinity) in neutropenic mouse at 150 mg/kg/day, ip bid of total 12 doses; type: ADME, organism-based; set-up: dose 150 mg/kg/day, time infinity, route intraperitoneal; details: plasma
Outline: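 CD-1 mice were made neutropenic with ip cyclophosphamide, 150 mg/kg at day −4 and 100 mg/kg at day −1, then infected in the thigh with P. aeruginosa PAO1. Dosing was ip, bid q12 from 2 h post-infection, in 5% dextrose with lactic acid pH 5.0. Groups of three mice were killed at timed intervals and cardiac-puncture plasma was analysed by LC–MS/MS.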

Cavia porcellus = experiment: Cardiotoxicity in anesthetized guinea pig assessed as change in monophasic action potential duration at 90% repolarization at free drug 86 uM, iv as 17-min infusion; type: toxicity, organism-based; details: in vivo
Outline: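 Male guinea pigs were anaesthetized with Nembutal, ventilated, vagotomized and given propranolol 0.5 mg/kg iv. MAPD90 was recorded during pacing. Compound in 5% dextrose was infused iv over two 17-min periods: 17 mg/kg at 0.1 mL/kg min, then 51 mg/kg at 0.2 mL/kg min. Blood was sampled at each level, and % change was taken from each animal's time-zero baseline.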

Pseudomonas aeruginosa [3] = experiment: Antimicrobial activity against Pseudomonas aeruginosa PAO1 in neutropenic mouse thigh infection model assessed as log reduction in CFU at 200 mg/kg/day, ip bid q12 regime starting 2 hrs after infection measured 24 hrs post start of treatment relative to control; type: functional; details: route intraperitoneal; outline: as §1
[4] = Fraction unbound in human plasma by LC/MS-MS analysis; type: ADME, cell-free
Outline: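 Equilibrium dialysis: 10 µM compound was spiked into human plasma against phosphate buffer and rotated at 37 °C for 16 h. Plasma and buffer concentrations were quantified by LC/MS–MS with a C18 column and ESI MRM detection.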

[5] = Ratio of fAUC to MIC in Pseudomonas aeruginosa PAO1 in neutropenic mouse thigh infection model at 100 mg/kg/day, ip bid of total 12 doses starting 2 h post infection; details: route intraperitoneal
[6] = molecular target: Voltage-gated inwardly rectifying potassium channel KCNH2 (Homo sapiens, UniProt Q12809); experiment: Inhibition of human ERG by cell-based patch clamp method
Pseudomonas aeruginosa [7] = experiment: Antimicrobial activity against Pseudomonas aeruginosa PAO1 in neutropenic mouse thigh infection model assessed as log reduction in CFU at 100 mg/kg/day, ip bid q12 regime starting 2 hrs after infection measured 24 hrs post start of treatment relative to control; type: functional; details: route intraperitoneal; outline: as §1

Chain of Voltage-gated inwardly rectifying potassium channel KCNH2 (Q12809 whole entry): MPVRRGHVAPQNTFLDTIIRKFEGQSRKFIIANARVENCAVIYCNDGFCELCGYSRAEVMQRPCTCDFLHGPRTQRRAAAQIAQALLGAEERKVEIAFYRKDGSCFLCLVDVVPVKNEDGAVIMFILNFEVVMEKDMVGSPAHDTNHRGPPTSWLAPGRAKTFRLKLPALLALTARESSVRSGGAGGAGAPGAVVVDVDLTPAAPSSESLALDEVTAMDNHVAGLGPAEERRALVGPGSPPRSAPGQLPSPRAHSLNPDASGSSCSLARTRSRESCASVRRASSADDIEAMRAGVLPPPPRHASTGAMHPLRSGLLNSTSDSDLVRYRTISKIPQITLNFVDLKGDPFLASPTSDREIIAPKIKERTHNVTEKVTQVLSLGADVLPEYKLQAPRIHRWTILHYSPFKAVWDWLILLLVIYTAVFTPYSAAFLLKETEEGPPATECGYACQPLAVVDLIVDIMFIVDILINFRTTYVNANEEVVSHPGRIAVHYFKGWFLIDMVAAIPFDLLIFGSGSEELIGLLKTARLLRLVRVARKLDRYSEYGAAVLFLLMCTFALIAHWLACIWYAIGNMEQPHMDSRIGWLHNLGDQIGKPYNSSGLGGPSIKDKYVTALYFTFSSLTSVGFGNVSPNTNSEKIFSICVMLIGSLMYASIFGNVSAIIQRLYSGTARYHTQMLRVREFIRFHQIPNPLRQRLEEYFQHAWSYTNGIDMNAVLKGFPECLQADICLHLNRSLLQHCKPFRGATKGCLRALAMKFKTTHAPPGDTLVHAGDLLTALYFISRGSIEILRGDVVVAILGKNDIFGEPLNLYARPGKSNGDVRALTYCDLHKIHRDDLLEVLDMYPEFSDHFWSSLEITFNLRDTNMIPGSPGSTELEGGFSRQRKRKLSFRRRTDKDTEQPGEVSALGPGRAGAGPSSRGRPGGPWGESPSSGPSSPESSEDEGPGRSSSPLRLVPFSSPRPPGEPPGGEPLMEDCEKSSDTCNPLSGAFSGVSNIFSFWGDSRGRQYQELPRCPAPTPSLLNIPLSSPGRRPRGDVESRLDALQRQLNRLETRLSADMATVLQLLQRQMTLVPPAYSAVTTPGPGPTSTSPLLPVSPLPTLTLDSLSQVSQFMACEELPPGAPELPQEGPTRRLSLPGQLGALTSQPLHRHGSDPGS

- AUC(0-inf) [2]: 20100 ng·h/mL
- fraction unbound [4]: 0.73
- fAUC/MIC [5]: 12
SMILES: N[C@@H](Cn1c(=O)cnc2ccc(F)cc21)[C@H]1CC[C@H](NCc2ncc3c(n2)NC(=O)CO3)CC1
- FC (Pseudomonas aeruginosa [1]): 1.3
- Activity (Canis familiaris): 9%
- Activity (Cavia porcellus): Toxic
- FC (Pseudomonas aeruginosa [3]): 2.5
- IC50 [6]: > 333 µM
- FC (Pseudomonas aeruginosa [7]): 0.2
